pIC50: −log10 of the molar value. Calls of active or inactive are those of the source. How the calls were made is not given here.
Key:
Format in all cases: functional, cell-based
[1] = target: T1, Lysophosphatidic acid receptor 5 (Homo sapiens, UniProt Q9H1C0); experiment: Antagonist activity at human LPA5 receptor expressed in RH7777 cells assessed as inhibition of EC80 concentration of hexadecyl LPA-induced calcium mobilization incubated for 15 mins by FLIPR method
[2] = target: T1, Lysophosphatidic acid receptor 5; experiment: Antagonist activity at human LPA5 receptor expressed in RH7777 cells assessed as inhibition of EC80 concentration of hexadecyl LPA-induced calcium mobilization incubated for 15 mins by FLIPR method relative to hexadecyl LPA
[3] = target: T1, Lysophosphatidic acid receptor 5; experiment: Agonist activity at human LPA5 receptor expressed in RH7777 cells assessed as calcium mobilization incubated for 15 mins by FLIPR method
Outline: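 RH7777 cells stably expressing hLPA5, plated 20,000/well in 0.2% FBS medium 18–20 h, loaded 45 min at 37 °C with Calcium 5 dye in HBSS/20 mM HEPES/2.5 mM probenecid pH 7.4. […] Duplicates.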

T1 sequence (Q9H1C0 whole entry): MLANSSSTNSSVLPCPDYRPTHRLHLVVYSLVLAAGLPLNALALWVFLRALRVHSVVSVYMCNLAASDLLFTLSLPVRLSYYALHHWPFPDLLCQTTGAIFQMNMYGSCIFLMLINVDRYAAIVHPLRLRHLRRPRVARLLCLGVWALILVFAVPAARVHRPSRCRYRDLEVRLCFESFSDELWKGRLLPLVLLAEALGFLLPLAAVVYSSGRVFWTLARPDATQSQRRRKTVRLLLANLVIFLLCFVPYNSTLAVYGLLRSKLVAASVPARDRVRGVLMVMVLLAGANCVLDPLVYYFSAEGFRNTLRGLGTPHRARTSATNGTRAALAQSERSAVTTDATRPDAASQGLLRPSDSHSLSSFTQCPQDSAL

pIC50 [1]	inhibition ([2]; filed as antagonist)	Activity [3]	inhibition [2]	Structure (SMILES)
7.49	105%	inactive	–	COc1cc2c(C(=O)N3CCCCC3)cn(-c3ccc4scc(C)c4c3)c(=O)c2cc1OC
< 5.00	–	inactive	–	COc1cc2c(C(=O)N3CCC(c4ccc(F)cc4F)CC3)cn(-c3cccc(N(C)C)c3)c(=O)c2cc1OC
< 5.00	–	inactive	–	COc1cc2c(C(=O)N3CCC(C(N)=O)CC3)cn(-c3cccc(N(C)C)c3)c(=O)c2cc1OC
6.19	101%	inactive	–	COc1cc2c(C(=O)N3CCCCC3)cn(-c3ccc4sccc4c3)c(=O)c2cc1OC
< 5.00	–	inactive	–	COc1cc2c(C(=O)Nc3ccccc3)cn(-c3cccc(N(C)C)c3)c(=O)c2cc1OC
< 5.00	–	inactive	–	COc1cc2c(C(=O)N3CCCC3)cn(-c3cccc(N(C)C)c3)c(=O)c2cc1OC
< 5.00	–	inactive	–	COc1cc2c(C(=O)N3CCCCC3)cn(-c3cccc(C(N)=O)c3)c(=O)c2cc1OC
6.76	107%	inactive	–	COc1cc2c(C(=O)N3CCCCC3)cn(-c3cccc(C(C)(C)C)c3)c(=O)c2cc1OC
5.92	108%	inactive	–	COc1cc2c(C(=O)N3CCC(c4ccccc4)CC3)cn(-c3cccc(N(C)C)c3)c(=O)c2cc1OC
6.68	108%	inactive	–	COc1cc2c(C(=O)N3CCCCC3)cn(-c3ccc4cccc(C)c4c3)c(=O)c2cc1OC
6.05	103%	inactive	–	COc1cc2c(=O)n(-c3cccc(N(C)C)c3)cc(C(=O)N3CCC(F)CC3)c2cc1OC1CCCC1
6.29	96%	inactive	–	COc1cc2c(=O)n(-c3cccc(N(C)C)c3)cc(C(=O)N3CCC(F)CC3)c2cc1OC1CCCCC1
5.60	74%	inactive	–	COc1cc2c(=O)n(-c3cccc(N(C)C)c3)cc(C(=O)N3CCC(F)CC3)c2cc1OCC(F)(F)F
5.81	87%	inactive	–	COc1cc2c(C(=O)N3CCC(C(F)(F)F)CC3)cn(-c3cccc(N(C)C)c3)c(=O)c2cc1OC
5.86	93%	inactive	–	COc1cc2c(=O)n(-c3cccc(N(C)C)c3)cc(C(=O)N3CCC(F)CC3)c2cc1O
5.75	74%	inactive	–	COc1cc2c(C(=O)N3CCCCC3)cn(-c3cccc(C(C)=O)c3)c(=O)c2cc1OC
< 5.00	–	inactive	–	COc1cc2c(C(=O)NC3CCCC3)cn(-c3cccc(N(C)C)c3)c(=O)c2cc1OC
5.96	90%	inactive	–	COc1cc2c(C(=O)N3CCC(C)(C)CC3)cn(-c3cccc(N(C)C)c3)c(=O)c2cc1OC
< 5.00	–	inactive	–	CCCCCNC(=O)c1cn(-c2cccc(N(C)C)c2)c(=O)c2cc(OC)c(OC)cc12
< 5.00	–	inactive	–	CN(C)c1cccc(-n2cc(C(=O)N3CCC(F)CC3)c3ccccc3c2=O)c1
< 5.00	–	inactive	–	COc1cc2c(=O)n(-c3cccc(N(C)C)c3)cc(C(=O)N3CCC(F)CC3)c2cc1OCc1cccc2ccccc12
< 5.00	–	inactive	–	COc1cc2c(=O)n(-c3cccc(N(C)C)c3)cc(C(=O)N3CCC(F)CC3)c2cc1OCc1ccccn1

pIC50 [1]	inhibition ([2]; filed as antagonist)	Activity [3]	inhibition [2]	Structure (SMILES)
5.97	96%	inactive	–	COc1ccc2c(C(=O)N3CCC(F)CC3)cn(-c3cccc(N(C)C)c3)c(=O)c2c1
< 5.00	–	inactive	–	COc1cc2c(C(=O)N3CCCCC3)cn(-c3cccc(C(=O)N(C)C)c3)c(=O)c2cc1OC
5.66	71%	inactive	–	COc1cc2c(C(=O)N3CCOCC3)cn(-c3cccc(N(C)C)c3)c(=O)c2cc1OC
< 5.00	–	inactive	–	COc1cc2c(C(=O)C3CCCCC3)cn(-c3cccc(N(C)C)c3)c(=O)c2cc1OC
< 5.00	–	inactive	–	COc1cc2c(C(=O)N3CCCCC3)cn(-c3cccnc3)c(=O)c2cc1OC
6.59	104%	inactive	–	COc1cc2c(C(=O)N3CCCC(C)C3)cn(-c3cccc(N(C)C)c3)c(=O)c2cc1OC (racemic)
6.49	–	inactive	33%	COc1cc2c(C(=O)N(C)OC)cn(-c3cccc(N(C)C)c3)c(=O)c2cc1OC
6.20	100%	inactive	–	COc1cc2c(C(=O)N3CCCCC3)cn(-c3cccc(OC(C)C)c3)c(=O)c2cc1OC
< 5.00	–	inactive	–	COc1cc2c(C(=O)N(C)Cc3ccncc3)cn(-c3cccc(N(C)C)c3)c(=O)c2cc1OC
6.32	109%	inactive	–	CCCOc1cc2c(C(=O)N3CCC(F)CC3)cn(-c3cccc(N(C)C)c3)c(=O)c2cc1OC
6.52	109%	inactive	–	COc1cc2c(C(=O)N3CCCCCCC3)cn(-c3cccc(N(C)C)c3)c(=O)c2cc1OC
6.64	111%	inactive	–	CCCCCOc1cc2c(C(=O)N3CCC(F)CC3)cn(-c3cccc(N(C)C)c3)c(=O)c2cc1OC
5.41	56%	inactive	–	COc1cc2c(C(=O)N3CCCCC3)cn(-c3ccc4onc(C)c4c3)c(=O)c2cc1OC
7.20	105%	inactive	–	COc1cc2c(C(=O)N3CCCCC3)cn(-c3cccc(C(C)C)c3)c(=O)c2cc1OC
< 5.00	–	inactive	–	COc1cc2c(C(=O)N(C)C)cn(-c3cccc(N(C)C)c3)c(=O)c2cc1OC
< 5.00	–	inactive	–	COc1cc2c(C(=O)NCc3ccccc3)cn(-c3cccc(N(C)C)c3)c(=O)c2cc1OC
< 5.00	–	inactive	–	CCNC(=O)c1cn(-c2cccc(N(C)C)c2)c(=O)c2cc(OC)c(OC)cc12
5.36	86%	inactive	–	COc1cc2c(C(=O)N3CCCc4ccccc43)cn(-c3cccc(N(C)C)c3)c(=O)c2cc1OC
< 5.00	–	inactive	–	COc1ccc2c(=O)n(-c3cccc(N(C)C)c3)cc(C(=O)N3CCC(F)CC3)c2c1
< 5.00	–	inactive	–	COc1cc2c(C(=O)N3CCCCC3)cn(-c3ccccn3)c(=O)c2cc1OC
< 5.00	–	inactive	–	COc1cc2c(C(=O)N3CCC3)cn(-c3cccc(N(C)C)c3)c(=O)c2cc1OC
< 5.00	–	inactive	–	COc1cc2c(C(=O)N3CCCCC3)cn(-c3ccncc3)c(=O)c2cc1OC

Structure (SMILES)	pIC50 [1]	inhibition ([2]; filed as antagonist)	Activity [3]	inhibition [2]
COc1cc2c(C(=O)N3C4CCCC3CC4)cn(-c3cccc(N(C)C)c3)c(=O)c2cc1OC	6.64	103%	inactive	–
COc1cc2c(C(=O)N3C4CCC3CC4)cn(-c3cccc(N(C)C)c3)c(=O)c2cc1OC	< 5.00	–	inactive	–

From ChEMBL document CHEMBL5352427, “Isoquinolone derivatives as lysophosphatidic acid receptor 5 (LPA5) antagonists: Investigation of structure-activity relationships, ADME properties and analgesic effects” (Eur J Med Chem, 2022)
